Assay results as given in ChEMBL document CHEMBL5136969, “A niclosamide-tobramycin hybrid adjuvant potentiates cefiderocol against P. aeruginosa” (2021).
Values after ≈ are worked out from the molar mass of the structure shown.

What was measured:
Format in all cases: functional
Pseudomonas aeruginosa = experiment: Antibacterial activity against Pseudomonas aeruginosa PAO1 assessed as reduction in bacterial growth after 18 hrs by microbroth dilution method
In short: (§1)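 CLSI broth microdilution. Overnight cultures were adjusted in saline to 0.5 McFarland, diluted 1:50 in Mueller-Hinton broth (MHB), and inoculated at about 5 × 10^5 CFU/mL. Agents were 2-fold serially diluted in MHB, mixed 1:1 with inoculum, and held at 37 °C for 18 h. MIC was the lowest concentration with no visible turbidity, confirmed at 590 nm.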

Acinetobacter baumannii = experiment: Antibacterial activity against Acinetobacter baumannii ATCC 17978 assessed as reduction in bacterial growth after 18 hrs by microbroth dilution method
In short: (§2)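 CLSI microbroth dilution in MHB. Overnight cultures were adjusted to 0.5 McFarland in saline, diluted 1:50, and inoculated at about 5 × 10^5 CFU/mL. Agents were 2-fold serially diluted and incubated 18 h at 37 °C. MIC is the lowest concentration without visible turbidity, confirmed by absorbance at 590 nm. Medium with and without cells served as controls.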

Escherichia coli = experiment: Antibacterial activity against Escherichia coli ATCC 25922 assessed as reduction in bacterial growth after 18 hrs by microbroth dilution method; in short: as §2
Staphylococcus aureus [1] = experiment: Antibacterial activity against Staphylococcus aureus ATCC 29213 assessed as reduction in bacterial growth after 18 hrs by microbroth dilution method; in short: as §1
Staphylococcus aureus [2] = experiment: Antibacterial activity against methicillin-resistant Staphylococcus aureus ATCC 33592 assessed as reduction in bacterial growth after 18 hrs by microbroth dilution method
In short: (§3)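 Broth microdilution per CLSI in Mueller-Hinton broth (MHB). Overnight cultures were adjusted to 0.5 McFarland in saline, diluted 1:50 in MHB, and added at about 5 × 10^5 CFU/mL final to equal volumes of 2-fold serial dilutions of agent. Incubation was 18 h at 37 °C. MIC was the lowest concentration with no visible turbidity, confirmed by absorbance at 590 nm.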

[3] = test system: Staphylococcus epidermidis; experiment: Antibacterial activity against methicillin-resistant Staphylococcus epidermidis 61589 assessed as reduction in bacterial growth after 18 hrs by microbroth dilution method; in short: as §3
Enterococcus faecalis = experiment: Antibacterial activity against Enterococcus faecalis ATCC 29212 assessed as reduction in bacterial growth after 18 hrs by microbroth dilution method; in short: as §2
Enterococcus faecium = experiment: Antibacterial activity against Enterococcus faecium ATCC 27270 assessed as reduction in bacterial growth after 18 hrs by microbroth dilution method; in short: as §2

SMILES	MIC (Pseudomonas aeruginosa)	MIC (Acinetobacter baumannii)	MIC (Escherichia coli)	MIC (Staphylococcus aureus [1])	MIC (Staphylococcus aureus [2])	MIC [3]	MIC (Enterococcus faecalis)	MIC (Enterococcus faecium)
NC[C@H]1O[C@H](O[C@H]2[C@H](O)[C@@H](O[C@H]3O[C@H](CO)[C@@H](O)[C@H](N)[C@H]3O)[C@H](N)C[C@@H]2N)[C@H](N)C[C@@H]1O [TOBRAMYCIN]	0.5 µg/mL (≈ 1.07 µM)	0.5 µg/mL (≈ 1.07 µM)	2 µg/mL (≈ 4.28 µM)	0.5 µg/mL (≈ 1.07 µM)	2 µg/mL (≈ 4.28 µM)	8 µg/mL (≈ 17.1 µM)	8 µg/mL (≈ 17.1 µM)	16 µg/mL (≈ 34.2 µM)
O=C(Nc1ccc([N+](=O)[O-])cc1Cl)c1cc(Cl)ccc1O [NICLOSAMIDE]	> 128 µg/mL	> 128 µg/mL	> 128 µg/mL	1 µg/mL (≈ 3.06 µM)	0.25 µg/mL (≈ 0.764 µM)	1 µg/mL (≈ 3.06 µM)	2 µg/mL (≈ 6.11 µM)	2 µg/mL (≈ 6.11 µM)
